What all share (format): cell-based
Test [1] has as its system Candida albicans (MTCC 227). The test can be described thus: microbe, parasite or virus in culture. The note with it: for diameter of the inhibition zone, C. albicans: 0.1 mL of 50 mg mL^-1 in DMSO per 8 mm well, 18-24 h, NA = no activity.
Test [2] has as its system methicillin resistant Staphylococcus aureus (MRSA). The test can be described thus: microbe, parasite or virus in culture. The following applies: for diameter of the inhibition zone, MRSA: 0.1 mL of 50 mg mL^-1 in DMSO per 8 mm well, 18-24 h, NA = no activity.
Test [3] relates to Staphylococcus epidermidis (MTCC 435). The note with it: 0.1 mL of 50 mg mL^-1 in DMSO per 8 mm well, 18-24 h; NA = no activity.
Test [4] concerns Staphylococcus aureus (MTCC 740). The note with it: 0.1 mL of 50 mg mL^-1 in DMSO per 8 mm well, 18-24 h; NA = no activity.
In test [5] the test system is human osteosarcoma cell line MG63. The test can be described thus: Antitumor MTT assay. Background: Tetrazolium dyes change colour on reduction, which living cells bring about.
Test [6] relates to Candida albicans (MTCC 227). The test can be described thus: Minimum inhibitory concentration, agar dilution method. The following applies: Muller Hinton agar, 25 °C, 24 h.
For test [7], the system named is Shigella flexneri (MTCC 1457). The experiment in a line: Minimum inhibitory concentration, agar dilution method. Put shortly:
(§1)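 Bacteria were grown from a loopful in broth at 37 °C for 4 h and adjusted to McFarland turbidity, about (1 to 2) × 10^8 CFU per mL. Test compound in DMSO was mixed into Muller Hinton agar over 0.001–2 mg mL−1. Plates were swab-inoculated with 0.1 mL culture and held at 37 °C for 24 h. MIC was the lowest concentration preventing visible growth, with DMSO as control.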
Background: In agar dilution, organisms are placed on agar that contains the substance at set levels.

The test system of test [8] is Enterococcus faecalis (MTCC 439). The test can be described thus: Minimum inhibitory concentration, agar dilution method. The note with it: MTCC439, 24 h, read-out: Minimum inhibitory concentration, E. faecalis.
Test [9] has as its system methicillin resistant Staphylococcus aureus (MRSA). The experiment in a line: Minimum inhibitory concentration, agar dilution method. The following applies: 24 h, read-out: Minimum inhibitory concentration, MRSA. Put shortly:
as §1

Test [10] relates to Staphylococcus aureus (MTCC 740). The experiment in a line: Minimum inhibitory concentration, agar dilution method. The note with it: MTCC740, 24 h, read-out: Minimum inhibitory concentration, S. Aureus.
In test [11] the test system is Enterococcus faecalis (MTCC 439). The experiment in a line: microbe, parasite or virus in culture.
For test [12], the system named is Shigella flexneri (MTCC 1457). The experiment in a line: microbe, parasite or virus in culture.
Test [13] concerns Staphylococcus epidermidis (MTCC 435). The experiment in a line: Minimum inhibitory concentration, agar dilution method. The note with it: MTCC435, 24 h, read-out: Minimum inhibitory concentration, S. epidermidis.
Setting [14] is: 0.1 mL of 50 mg mL^-1 in DMSO per 8 mm well, 18-24 h, NA = no activity.

Results on eight compounds are retold here after PMC9066168 (RSC Advances, 2019).

Values after ≈ are worked out from the molar mass of the structure shown. Marks after values point to notes of the source that are not given here. Some results are limits rather than exact numbers.

What is called zone of inhibition is the extent of the growth-free halo in a diffusion test. As to `C[C@@H]1[C@H](O)[C@@H](C)/C=C/C=C/C=C/C=C/C=C/C=C/C=C/[C@H](O[C@@H]2O[C@H](C)[C@@H](O)[C@H](N)[C@@H]2O)C[C@@H]2O[C@](O)(C[C@@H](O)C[C@@H](O)[C@H](O)CC[C@@H](O)C[C@@H](O)CC(=O)O[C@H]1C)C[C@H](O)[C@H]2C(=O)O` [Amphotericin B], the “diameter of the inhibition zone, C. albicans” value in [1] is 34 ^d mm. Moreover, in test [1] (Candida albicans, MTCC227, read-out: diameter of the inhibition zone, C. albicans), the zone of inhibition at 50 µg/mL came out at 34 mm.

“purine-6-thione [purSH2, reference compound]”: the “diameter of the inhibition zone, C. albicans” value in test [1] was “inactive”. In test [2], the “diameter of the inhibition zone, MRSA” value amounted to 18 mm. The “diameter of the inhibition zone, S. epidermidis” value in [3] is “inactive”. The “diameter of the inhibition zone, S. aureus” value in test [4] was determined as 13 mm.

In general, IC50 refers to the concentration that inhibits the measured activity by half. Read a low IC50 as greater potency. Compound “[Ag2(purSH2)2(dppm)2](NO3)2·2H2O [Complex 5]” yielded a half-maximal inhibitory concentration (IC50) in [5] (MG63 cells, 24 h exposure, MTT, 570 nm) of 7.62 µM. In test [1], the “diameter of the inhibition zone, C. albicans” value is listed as 17 mm. Also, in test [3], the “diameter of the inhibition zone, S. epidermidis” value was 12 mm. Moreover, the “diameter of the inhibition zone, S. aureus” value in [4] was found to be 12 mm. In [6], the “Minimum inhibitory concentration, C. albicans” value worked out at 50 µg/mL.

`O=c1cc[nH]c(=S)[nH]1` [tucH2, 2-thiouracil, reference compound]: in test [5] (Homo sapiens, MG-63, 24 h), half-maximal inhibition (IC50) was put at 44.3 µM. The “diameter of the inhibition zone, S. epidermidis” value in test [3] was “inactive”.

In [5] (Homo sapiens, MG-63, 24 h), `S=c1cccc[nH]1` [PySH, pyridine-2-thione, reference compound] displayed an IC50 of 29.7 µM.

As for `CNC(C)C1CCC(N)C(OC2C(N)CC(N)C(OC3OCC(C)(O)C(NC)C3O)C2O)O1` (stereo not drawn) [Gentamicin, reference compound], in test [7] (Muller Hinton agar, 37 °C, 24 h), the “Minimum inhibitory concentration, S. flexneri” value worked out at 5 µg/mL (≈ 10.5 µM). The MIC turned out to be 7 µg/mL (≈ 14.7 µM) in test [7] (Shigella flexneri, MTCC1457, 24 h, read-out: Minimum inhibitory concentration, S. flexneri, Muller Hinton agar, 37 °C, 24 h); 30 µg/mL (≈ 62.8 µM) in test [8]; 10 µg/mL (≈ 20.9 µM) in [9]; 0.5 µg/mL (≈ 1.05 µM) in test [10]; 30 µg/mL (≈ 62.8 µM) in test [13]. Also, in [2], the “diameter of the inhibition zone, MRSA” value is 33 ^d mm. For the same compound, the zone of inhibition at 50 µg/mL in test [2] (Staphylococcus aureus, MRSA, read-out: diameter of the inhibition zone, MRSA) turned out to be 33 mm; in test [11] (Enterococcus faecalis, MTCC439, read-out: diameter of the inhibition zone, E. faecalis), 27 mm; in test [12] (Shigella flexneri, MTCC1457, read-out: diameter of the inhibition zone, S. flexneri), 34.5 mm. The “diameter of the inhibition zone, S. epidermidis” value in test [3] is recorded as 25 ^d mm. The “diameter of the inhibition zone, S. aureus” value in test [4] is 26 ^d mm. For the same compound, the “diameter of the inhibition zone, E. faecalis” value in test [11] (setting [14]) is 27 ^d mm. Besides, the “diameter of the inhibition zone, S. flexneri” value in test [12] (setting [14]) was 34.5 ^d mm.

Compound `c1ccc(P(c2ccccc2)c2ccccc2)cc1` [PPh3, triphenylphosphine, reference compound] returned an IC50 in [5] (Homo sapiens, MG-63, 24 h) of over 100 µM.

For `S=c1[nH]c2ccccc2[nH]1` [BzimSH, benz-imidazoline-2-thione], in test [1], the “diameter of the inhibition zone, C. albicans” value is on record as 13 mm.
